Bioassay records (PubChem)
CYP2C19 inhib – blocks human cytochrome P450 2C19; P33261; CYP2C19 Supersomes, luciferin-H EGE luminescence, 30 min; inhibition, % at 5 µM; actives 21% (n = 96,000);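 active = CYP2C19 inhibition above a set limit at 5 µM in the primary screen, cut at about 50% in these data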
Target sequence (P33261 whole entry, looked up): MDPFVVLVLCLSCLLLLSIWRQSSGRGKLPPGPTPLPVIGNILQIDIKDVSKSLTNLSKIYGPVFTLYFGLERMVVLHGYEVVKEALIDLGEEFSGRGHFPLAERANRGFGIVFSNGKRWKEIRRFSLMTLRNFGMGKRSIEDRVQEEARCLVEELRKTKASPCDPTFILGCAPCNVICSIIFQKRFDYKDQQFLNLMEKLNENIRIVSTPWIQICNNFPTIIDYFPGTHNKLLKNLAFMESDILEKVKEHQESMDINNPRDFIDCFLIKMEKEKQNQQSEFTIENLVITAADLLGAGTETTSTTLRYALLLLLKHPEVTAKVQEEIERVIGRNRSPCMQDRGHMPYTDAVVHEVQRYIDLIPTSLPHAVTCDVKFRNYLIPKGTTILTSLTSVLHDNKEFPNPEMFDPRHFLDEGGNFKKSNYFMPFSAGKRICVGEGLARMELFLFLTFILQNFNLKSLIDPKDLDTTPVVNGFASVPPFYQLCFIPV
CYP2C9 activ – CYP2C9 (human) activation; actives 1.4% (n = 96,000); AID 1024; recombinant CYP2C9, luciferin-H conversion, luminescence; active compounds read high; factor 1 = untreated enzyme, 0 = blocked; activation factor at 5 µM; P11712;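 active = activation factor of 2 or more for CYP2C9 at a 5 µM dose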
E coli WT exp – E. coli BW25113 growth inhibition, expanded screen; actives 0.15% (n = 98,000); growth inhibition, % at 100 µM; OD600 absorbance; AID 710;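 active = growth inhibition above about 50% at one test dose, limit read from the data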;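 note: growth measured after 20 h incubation at 37 °C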
CYP2C9 inh – inhibitors of human CYP2C9 | AID 777 | inhibition, % at 5 µM | CYP2C9 Supersomes, luciferin-H conversion, luminescence | P11712 | actives 20% (n = 96,000);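 active = blocking of liver enzyme CYP2C9 beyond about 50% at 5 µM, limit read from the data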
CYP2C19 act – cytochrome P450 2C19 (human) activation | activation factor at 5 µM | recombinant CYP2C19, luciferin-H EGE luminescence; active compounds read high; 0 = fully inhibited enzyme, 1 = untreated enzyme | P33261 | 96,000 tested, under 10 active;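 active = activation factor of at least 2 at 5 µM in the primary screen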
tolC growth inh – blocks growth of E. coli BW25113 tolC mutant; OD615; growth inhibition, % at 10 µM (by protocol); actives 2.2% (n = 65,000); AID 573;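 active = growth inhibition at or above a cutoff equal to the mean over every tested compound plus 3 SD, cut at about 60% in these data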;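 note: growth measured after 20 h incubation at 37 °C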
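Test system: tolC-deleted E. coli BW25113 | Medium: LB with kanamycin 50 µg/mL | Compound dosing: Single concentration, 10 µM final per compound | Schedule: 37 °C, 20 h exposure | Measured by: OD at 615 nm | Evaluation: Percent growth inhibition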
Hits are given with their value. In the library only some 29% were active in any assay of this set; here they are far more common.

What do the screens show for `Cc1ccc(S(=O)(=O)c2n[nH]n3c2nc(=O)c2ccccc23)cc1`?
CYP2C19 inhib: inactive; CYP2C9 activ: inactive; E coli WT exp: inactive; CYP2C9 inh: 94; CYP2C19 act: inactive; tolC growth inh: inactive

Results for COC(=O)NC1CSCC1OC(=O)CN1C(=O)c2ccccc2C1=O (stereo not drawn) ?
CYP2C19 inhib: inactive; CYP2C9 activ: inactive; E coli WT exp: inactive; CYP2C9 inh: inactive; CYP2C19 act: inactive; tolC growth inh: inactive

What do the screens show for `COC(=O)C(NC(=O)c1ccco1)(Nc1ccc(Br)cn1)C(F)(F)F` (stereo not drawn)?
CYP2C19 inhib: 93.6; CYP2C9 activ: inactive; E coli WT exp: inactive; CYP2C9 inh: inactive; CYP2C19 act: inactive; tolC growth inh: inactive

Results for Cc1cccc(CN2CCN(C(=O)c3ccccc3F)CC2)c1 ?
CYP2C19 inhib: 99; CYP2C9 activ: inactive; E coli WT exp: inactive; CYP2C9 inh: 68; CYP2C19 act: inactive; tolC growth inh: inactive

What do the screens show for `Cc1cc(C(=O)CSc2nc3ccccc3n2CCC#N)c(C)n1Cc1cccs1`?
CYP2C19 inhib: 61; CYP2C9 activ: inactive; E coli WT exp: inactive; CYP2C9 inh: inactive; CYP2C19 act: inactive; tolC growth inh: inactive

How did CCn1c2ccccc2c2cc(/C=N/n3c(C)nnc3C)ccc21 do in these assays?
CYP2C19 inhib: inactive; CYP2C9 activ: inactive; E coli WT exp: inactive; CYP2C9 inh: inactive; CYP2C19 act: inactive

Results for COc1cc(OC)cc(-c2nc(N)n[nH]2)c1 ?
CYP2C19 inhib: 52; CYP2C9 activ: inactive; E coli WT exp: inactive; CYP2C9 inh: inactive; CYP2C19 act: inactive; tolC growth inh: inactive

What do the screens show for `Cc1ccc(C)c2[nH]c(=O)c(CN(CCN3CCCC3)C(=O)Nc3cccc(Cl)c3)cc12`?
CYP2C19 inhib: inactive; CYP2C9 activ: inactive; E coli WT exp: inactive; CYP2C9 inh: inactive; CYP2C19 act: inactive; tolC growth inh: inactive

Results for Cc1cc(C(=O)CSc2nnc(-c3cccnc3)n2-c2ccccc2F)c(C)n1CC1CCCO1 (stereo not drawn) ?
CYP2C19 inhib: 78; CYP2C9 activ: inactive; E coli WT exp: inactive; CYP2C9 inh: 65; CYP2C19 act: inactive

What do the screens show for `Cc1ccc(Cn2nnc3c(=O)n(CC(=O)N4CCN(c5ccccc5)CC4)cnc32)cc1`?
CYP2C19 inhib: inactive; CYP2C9 activ: inactive; E coli WT exp: inactive; CYP2C9 inh: inactive; CYP2C19 act: inactive; tolC growth inh: inactive

Results for Cc1cc(C)nc(NS(=O)(=O)c2ccc(NC(=O)CCN3C(=O)c4ccccc4C3=O)cc2)n1 ?
CYP2C19 inhib: inactive; CYP2C9 activ: inactive; E coli WT exp: inactive; CYP2C9 inh: inactive; CYP2C19 act: inactive; tolC growth inh: inactive

How did CCC(=O)N1CCN=C1SCc1ccccc1Cl do in these assays?
CYP2C19 inhib: 70; CYP2C9 activ: inactive; E coli WT exp: inactive; CYP2C9 inh: inactive; CYP2C19 act: inactive; tolC growth inh: inactive

What do the screens show for `O=c1[nH]n(-c2ccc(Cl)cc2)c2ncccc12`?
CYP2C19 inhib: inactive; CYP2C9 activ: inactive; E coli WT exp: inactive; CYP2C9 inh: inactive; CYP2C19 act: inactive

Results for COCCn1c(=NC(=O)CSCC(=O)Nc2cc(C)on2)sc2cc(C(=O)OC)ccc21 ?
tolC growth inh: inactive

Results for CCOC(=O)N1CCC(N2C(=O)c3ccccc3C2Nc2ccccc2)CC1 (stereo not drawn) ?
CYP2C19 inhib: 65; CYP2C9 activ: inactive; E coli WT exp: inactive; CYP2C9 inh: 80; CYP2C19 act: inactive

Results for CCOC(=O)c1sc2nc3n(c(=O)c2c1C)CCCCC3 ?
CYP2C19 inhib: 74.4; CYP2C9 activ: inactive; E coli WT exp: inactive; CYP2C9 inh: 57.3; CYP2C19 act: inactive; tolC growth inh: inactive

What do the screens show for `COC(=O)c1ccc2c(=O)n(CCN3CCOCC3)c(=S)[nH]c2c1`?
CYP2C19 inhib: inactive; CYP2C9 activ: inactive; E coli WT exp: inactive; CYP2C9 inh: inactive; CYP2C19 act: inactive; tolC growth inh: inactive

How did O=C(CCn1c(=S)[nH]c2cc3c(cc2c1=O)OCO3)N1CCN(C2CCCCC2)CC1 do in these assays?
tolC growth inh: inactive

Results for CCN(C(=O)CN1CCN(C)CC1)c1cccc2ccccc12 ?
CYP2C19 inhib: inactive; CYP2C9 activ: inactive; E coli WT exp: inactive; CYP2C9 inh: inactive; CYP2C19 act: inactive; tolC growth inh: inactive

Results for CC(=O)c1ccc(C(=O)Nc2nnc(-c3ccc(Cl)cc3)o2)cc1 ?
tolC growth inh: 100

What do the screens show for `Cc1cc(C)n(CC(O)Cn2c3ccc(Br)cc3c3cc(Br)ccc32)c(=O)n1` (stereo not drawn)?
CYP2C19 inhib: inactive; CYP2C9 activ: inactive; E coli WT exp: inactive; CYP2C9 inh: 69; CYP2C19 act: inactive

How did Brc1ccc(-c2cn3nc4c(nc3n2)CCCC4)cc1 do in these assays?
CYP2C19 inhib: inactive; CYP2C9 activ: inactive; E coli WT exp: inactive; CYP2C9 inh: inactive; CYP2C19 act: inactive

Results for COc1cc(-c2nc3cnccn3c2Nc2ccc(C)cc2)ccc1O ?
CYP2C19 inhib: 79.6; CYP2C9 activ: inactive; E coli WT exp: inactive; CYP2C9 inh: 54.8; CYP2C19 act: inactive

What do the screens show for `CCOC(=O)NC1(C(F)(F)F)C(=O)N(Cc2ccccc2)C2=C1C(=O)CC(C)(C)C2` (stereo not drawn)?
CYP2C19 inhib: 71; CYP2C9 activ: inactive; E coli WT exp: inactive; CYP2C9 inh: inactive; CYP2C19 act: inactive

Results for CCOC(=O)c1ccc(NC(=O)N2CCN(CCc3ccccc3)CC2)cc1 ?
CYP2C19 inhib: inactive; CYP2C9 activ: inactive; E coli WT exp: inactive; CYP2C9 inh: 66.3; CYP2C19 act: inactive; tolC growth inh: inactive

Results for COCCN1C(=O)c2oc3ccccc3c(=O)c2C1c1ccc(O)c(OC)c1 (stereo not drawn) ?
CYP2C19 inhib: inactive; CYP2C9 activ: inactive; E coli WT exp: inactive; CYP2C9 inh: inactive; CYP2C19 act: inactive; tolC growth inh: inactive

What do the screens show for `CCOc1cc(S(=O)(=O)N2CCC(Cc3ccccc3)CC2)c(OCC)cc1-n1cnnn1`?
CYP2C19 inhib: 52.6; CYP2C9 activ: inactive; E coli WT exp: inactive; CYP2C9 inh: 73.4; CYP2C19 act: inactive; tolC growth inh: inactive

How did c1ccc(COc2ccc(CN3CCN(c4ccccn4)CC3)cc2)cc1 do in these assays?
CYP2C19 inhib: inactive; CYP2C9 activ: inactive; E coli WT exp: inactive; CYP2C9 inh: 59; CYP2C19 act: inactive

Results for O=C(Cn1ncc2c1-c1ccccc1OC2)N(Cc1ccco1)C1CCCCC1 ?
CYP2C19 inhib: inactive; CYP2C9 activ: inactive; E coli WT exp: inactive; CYP2C9 inh: inactive; CYP2C19 act: inactive; tolC growth inh: inactive

Results for CCCC(=O)c1cc2ccccc2oc1=O ?
CYP2C19 inhib: inactive; CYP2C9 activ: inactive; E coli WT exp: inactive; CYP2C9 inh: inactive; CYP2C19 act: inactive; tolC growth inh: inactive

What do the screens show for `Cc1c(O)c(CN2CCCC2)cc2c1oc(=O)c1ccccc12`?
CYP2C19 inhib: 57; CYP2C9 activ: inactive; E coli WT exp: inactive; CYP2C9 inh: inactive; CYP2C19 act: inactive; tolC growth inh: inactive
